ChEMBL document CHEMBL2202989, “New adamantane phenylalkylamines with σ-receptor binding affinity and anticancer activity, associated with putative antagonism of neuropathic pain” (J Med Chem, 2012)
Active and inactive are the calls of the source. The rule behind the calls is not given here.

How the values were obtained:
PC-3 [1] = experiment: Induction of apoptosis in human PC3 cells assessed as healthy cells at 15 uM using annexin V/7-AAD by FACS analysis (reference value: 91 %); format: functional
BXPC-3 [2] = experiment: Cell cycle arrest in human BxPC3 cells assessed as accumulation at >G2/M phase at 0.5 uM after 24 hrs using propidium iodide staining by FACS analysis (reference value: 6 %); format: functional
How it was run: (§1)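 Cells were plated 24 h before treatment and exposed for 24 h at final 0.5, 5, 15 and 50 μM in 0.5% DMSO, against vehicle-treated controls. Cells were then trypsinised and fixed in cold ethanol for 3 h at 4 °C. They were stained in a mix of RNase (200 μg/mL) and PI (1 mg/mL) for 45 min at room temperature in the dark. Flow cytometry used 488 nm excitation and 10 000 gated cells. Phase percentages were assigned from DNA content.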

PC-3 [3] = experiment: Cell cycle arrest in human PC3 cells assessed as accumulation at G2 phase at 5 uM after 24 hrs using propidium iodide staining by FACS analysis (reference value: 12 %); format: functional
IGROV-1 [4] = experiment: Cell cycle arrest in human IGROV1 cells assessed as accumulation at >G2/M phase at 5 uM after 24 hrs using propidium iodide staining by FACS analysis (reference value: 21 %); format: functional; how it was run: as §1
PC-3 [5] = experiment: Cell cycle arrest in human PC3 cells assessed as accumulation at G1 phase at 50 uM after 24 hrs using propidium iodide staining by FACS analysis (reference value: 36 %); format: functional
Mus musculus = experiment: Analgesic activity in CD1 mouse neuropathic pain model assessed as reduction in paw licking time at 100 mg/kg, po administered 1 hr prior to formalin challenge in presence of paclitaxel; format: functional, organism-based; design: dose 100 mg/kg
How it was run: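 CD1 male mice (34−40 g), free access to food and water, were given paclitaxel 6 mg/kg ip once in saline on day 0. On day 14 the test compound was given orally 1 h before formalin was injected into the hind paw. Time spent licking and biting the injected paw and leg was recorded at 0−5 and 35−40 min after formalin.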

BXPC-3 [6] = experiment: Cell cycle arrest in human BxPC3 cells assessed as accumulation at >G2/M phase at 50 uM after 24 hrs using propidium iodide staining by FACS analysis (reference value: 6 %); format: functional; how it was run: as §1
IGROV-1 [7] = experiment: Induction of apoptosis in human IGROV1 cells assessed as late apoptosis at 15 uM using annexin V/7-AAD by FACS analysis (reference value: 5 %); format: functional
IGROV-1 [8] = experiment: Cell cycle arrest in human IGROV1 cells assessed as accumulation at >G2/M phase at 0.5 uM after 24 hrs using propidium iodide staining by FACS analysis (reference value: 21 %); format: functional; how it was run: as §1
SK-HEP1 = experiment: Growth inhibition of human SKHEP1 cells after 48 hrs by SRB assay; format: functional; details: SK-HEP1, 48 h
How it was run: (§2)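 Cells grown in RPMI 1640 with 5% heat-inactivated FCS, 2 mM L-glutamine and antibiotics, 37 °C, 5% CO2. Seeded at 3500–30000 cells/well and left 24 h before dosing. DMSO solutions added at 10-fold dilutions from 100 to 0.01 μM for 48 h. Cells TCA-fixed and SRB-stained, absorbance read at 540 nm; GI50 derived against the time-zero plate.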

BXPC-3 [9] = experiment: Cell cycle arrest in human BxPC3 cells assessed as accumulation at G2 phase at 15 uM after 24 hrs using propidium iodide staining by FACS analysis (reference value: 12 %); format: functional; how it was run: as §1
IGROV-1 [10] = experiment: Induction of apoptosis in human IGROV1 cells assessed as late apoptosis at 0.5 uM using annexin V/7-AAD by FACS analysis (reference value: 5 %); format: functional
IGROV-1 [11] = experiment: Cell cycle arrest in human IGROV1 cells assessed as accumulation at G2 phase at 15 uM after 24 hrs using propidium iodide staining by FACS analysis (reference value: 19 %); format: functional
BXPC-3 [12] = experiment: Growth inhibition of human BxPC3 cells after 48 hrs by SRB assay; format: functional; details: BXPC-3, 48 h; how it was run: as §2
IGROV-1 [13] = experiment: Growth inhibition of human IGROV1 cells after 48 hrs by SRB assay; format: functional; details: IGROV-1, 48 h; how it was run: as §2
IGROV-1 [14] = experiment: Induction of apoptosis in human IGROV1 cells assessed as early apoptosis at 0.5 uM using annexin V/7-AAD by FACS analysis (reference value: 9 %); format: functional
BXPC-3 [15] = experiment: Cell cycle arrest in human BxPC3 cells assessed as accumulation at G1 phase at 50 uM after 24 hrs using propidium iodide staining by FACS analysis (reference value: 41 %); format: functional; how it was run: as §1
IGROV-1 [16] = experiment: Induction of apoptosis in human IGROV1 cells assessed as cleaved caspase3 containing cells at 5 uM by antibody-based FACS analysis (reference value: 3.9 %); format: functional
IGROV-1 [17] = experiment: Cell cycle arrest in human IGROV1 cells assessed as accumulation at S phase at 15 uM after 24 hrs using propidium iodide staining by FACS analysis (reference value: 29 %); format: functional
BXPC-3 [18] = experiment: Induction of apoptosis in human BxPC3 cells assessed as cleaved caspase3 containing cells at 50 uM by antibody-based FACS analysis (reference value: 8.2 %); format: functional
PC-3 [19] = experiment: Cell cycle arrest in human PC3 cells assessed as accumulation at S phase at 15 uM after 24 hrs using propidium iodide staining by FACS analysis (reference value: 42 %); format: functional
PC-3 [20] = experiment: Cell cycle arrest in human PC3 cells assessed as accumulation at >G2/M phase at 5 uM after 24 hrs using propidium iodide staining by FACS analysis (reference value: 6 %); format: functional
IGROV-1 [21] = experiment: Cell cycle arrest in human IGROV1 cells assessed as accumulation at S phase at 5 uM after 24 hrs using propidium iodide staining by FACS analysis (reference value: 29 %); format: functional
PC-3 [22] = experiment: Cell cycle arrest in human PC3 cells assessed as accumulation at G2 phase at 0.5 uM after 24 hrs using propidium iodide staining by FACS analysis (reference value: 12 %); format: functional
IGROV-1 [23] = experiment: Cell cycle arrest in human IGROV1 cells assessed as accumulation at G1 phase at 0.5 uM after 24 hrs using propidium iodide staining by FACS analysis (reference value: 27 %); format: functional; how it was run: as §1
BXPC-3 [24] = experiment: Induction of apoptosis in human BxPC3 cells assessed as early apoptosis at 15 uM using annexin V/7-AAD by FACS analysis (reference value: 9 %); format: functional
IGROV-1 [25] = experiment: Induction of apoptosis in human IGROV1 cells assessed as early apoptosis at 50 uM using annexin V/7-AAD by FACS analysis (reference value: 9 %); format: functional
PC-3 [26] = experiment: Cell cycle arrest in human PC3 cells assessed as accumulation at sub G1 phase at 15 uM after 24 hrs using propidium iodide staining by FACS analysis (reference value: 4 %); format: functional
OVCAR-5 = experiment: Growth inhibition of human OVCAR5 cells after 48 hrs by SRB assay; format: functional; details: OVCAR-5, 48 h; how it was run: as §2
IGROV-1 [27] = experiment: Cell cycle arrest in human IGROV1 cells assessed as accumulation at sub G1 phase at 50 uM after 24 hrs using propidium iodide staining by FACS analysis (reference value: 4 %); format: functional
[28] = read-out: LC50 (the source's name)

In the case of `CN1CCN(CCCc2ccc(C(c3ccccc3)C34CC5CC(CC(C5)C3)C4)cc2)CC1` (stereo not drawn), the Activity (PC-3 [1]) is reported as 71%, the Activity (BXPC-3 [2]) is reported as 7% and the Activity (PC-3 [3]) is reported as 10%. The Activity (IGROV-1 [4]) was 20%, the Activity (PC-3 [5]) was 29% and the Activity (Mus musculus) was “Active”. For the same compound, the Activity (BXPC-3 [6]) was 4%, the Activity (IGROV-1 [7]) was 20% and the Activity (IGROV-1 [8]) was 20%. The GI50 (SK-HEP1) was 3.49 µM, the TGI (SK-HEP1) was 6.37 µM and the CC50 (SK-HEP1; [28]) was 0.00924 µM. The Activity (BXPC-3 [9]) was 12%, the Activity (IGROV-1 [10]) was 3% and the Activity (IGROV-1 [11]) was 27%. It also gave a GI50 (BXPC-3 [12]) of 3.41 µM, an LC50 (BXPC-3 [12]) of 0.0088 µM and a TGI (BXPC-3 [12]) of 6.1 µM. The GI50 (IGROV-1 [13]) was 4.54 µM, the TGI (IGROV-1 [13]) was 11.9 µM and the CC50 (IGROV-1 [13]; [28]) was 0.0748 µM. For the same compound, the Activity (IGROV-1 [14]) was 8%, the Activity (BXPC-3 [15]) was 31% and the Activity (IGROV-1 [16]) was 12.6%. The Activity (IGROV-1 [17]) was 25%, the Activity (BXPC-3 [18]) was 4.8% and the Activity (PC-3 [19]) was 31%. It also gave an Activity (PC-3 [20]) of 6%, an Activity (IGROV-1 [21]) of 27% and an Activity (PC-3 [22]) of 15%. The Activity (IGROV-1 [23]) was 25%, the Activity (BXPC-3 [24]) was 19% and the Activity (IGROV-1 [25]) was 40%. The Activity (PC-3 [26]) was 25%, the GI50 (OVCAR-5) was 3.6 µM and the TGI (OVCAR-5) was 6.9 µM. For the same compound, the CC50 (OVCAR-5; [28]) was 0.0102 µM and the Activity (IGROV-1 [27]) was 18%.
